In ChEMBL document CHEMBL1152919, “Chloro-oxime derivatives as novel small molecule chaperone amplifiers” (Bioorg Med Chem Lett, 2009):
Several values for one entry are separate records, joined by “and”; a condition that tells them apart may be missing. Equal entries are not always repeated. Activity calls are given as the source filed them. The calls are words filed in the database; no cut-off is given here.

Tests used:
[1] = Cytotoxicity against human SK-N-SH cells by MTS assay; format: cell-based
Summary of the method: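 SK-N-SH cells, 14,000/well, seeded in DMEM with 10% FBS 18 h before compound (1:200 dilution; final 0.3–80 µM). MTS read-out; % inhibition = (MTS DMSO − MTS compound)/MTS DMSO ×100; CC50 by nonlinear regression; average SD across runs 14%.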

SK-N-SH [2] = assay: Cytoprotective activity against 26S proteasome inhibitor MG132-induced stress in human SK-N-SH cells assessed as cell viability treated 1 hr before MG132 challenge measured after 24 hrs; format: functional, cell-based
Summary of the method: (§1)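 SK-N-SH cells, 12,500/well, exposed to compound 1 h ahead of MG-132 (5 µM final), then 24 h. Viability by ATPlite-1step luminescence; increased ATP% = (RLU compound − RLU DMSO)/RLU DMSO ×100, with DMSO as negative control. Tested 0.3–80 µM in twofold steps; EC50 from nonlinear regression curve fit; max cytoprotection >60% scored active.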

[3] = target: T1, Heat shock factor protein 1 (Homo sapiens) (UniProt Q00613); assay: Transcriptional activation of HSF1 in human HeLa cells assessed as granule formation treated for 3 hrs at 37 degC without heat shock by immunocytochemical staining
T1 sequence (whole entry): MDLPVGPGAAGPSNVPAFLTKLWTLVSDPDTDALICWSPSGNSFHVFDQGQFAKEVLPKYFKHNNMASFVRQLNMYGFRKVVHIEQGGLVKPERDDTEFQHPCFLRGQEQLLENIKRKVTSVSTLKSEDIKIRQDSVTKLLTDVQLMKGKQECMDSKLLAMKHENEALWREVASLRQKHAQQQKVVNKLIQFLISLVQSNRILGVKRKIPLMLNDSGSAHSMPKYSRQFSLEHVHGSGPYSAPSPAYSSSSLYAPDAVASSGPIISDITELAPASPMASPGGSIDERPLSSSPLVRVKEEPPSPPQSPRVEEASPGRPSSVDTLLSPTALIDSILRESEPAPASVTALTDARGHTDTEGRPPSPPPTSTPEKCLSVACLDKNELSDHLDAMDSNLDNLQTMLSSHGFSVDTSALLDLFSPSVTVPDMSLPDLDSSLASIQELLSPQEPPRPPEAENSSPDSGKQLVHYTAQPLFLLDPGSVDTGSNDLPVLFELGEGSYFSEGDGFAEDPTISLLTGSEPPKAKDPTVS

[4] = Cytotoxicity against human HeLa cells by MTS assay; format: cell-based
HeLa [5] = assay: Stimulation of human HeLa cells proliferation upto 20 uM by Click-iT assay; format: functional, cell-based
Summary of the method: (§2)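 Click-iT cell proliferation assay, run on HeLa and SK-N-SH cells across 0–20 µM compound.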

SK-N-SH [6] = assay: Decrease in human SK-N-SH cells proliferation upto 20 uM by Click-iT assay; format: functional, cell-based; summary of the method: as §2
[7] = target: T1, Heat shock factor protein 1 (Homo sapiens); assay: Transcriptional activation of HSF1 in heat shock stress-induced human HeLa cells assessed as granule formation treated 1 hr before heat shock challenge measured after 2 hrs by immunocytochemical staining; format: cell-based
Summary of the method: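 HeLa cells given compound 1 h, then heat shock at 41 °C for 2 h without recovery; HSF1 immunocytochemical staining, quantified by high-content imaging. Range 0.3–80 µM, twofold dilution, 200-fold overall.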

[8] = target: T2, Heat shock factor protein 1 (Homo sapiens, UniProt Q00613); assay: Transcriptional activation of HSF1 in heat shock stress-induced human HeLa cells assessed as granule formation at 80 uM treated 1 hr before heat shock challenge measured after 2 hrs by immunocytochemical staining; format: cell-based
T2 sequence (Q00613 whole entry): T1 sequence (whole entry)

HeLa [9] = assay: Cytotoxicity against human HeLa cells at 80 uM by MTS assay; format: cell-based
SK-N-SH [10] = assay: Cytoprotective activity against MG132-induced stress in human SK-N-SH cells assessed as survivality treated 1 hr before MG132 challenge measured after 24 hrs relative to control; format: functional; summary of the method: as §1
PC-12 = assay: Cytoprotective activity against tunicamycin-induced endoplasmic reticulum stress in rat PC12 cells assessed as viability after 43 hrs relative to control; format: functional
Summary of the method: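 PC12 cells, 5000/well, differentiated with NGF (50 ng/ml final) for 5–7 days until neurites appear. Compound (1:20 dilution) given together with tunicamycin (750 ng/mL final) for 43 h at 37 °C. Viability by ATPlite; ATP increase expressed against the DMSO plus tunicamycin control.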

HeLa [11] = assay: Increase in HSP70 expression in heat shock stress-induced human HeLa cells assessed as granule formation after 2 hrs of recovery time by immunocytochemical staining; format: functional, cell-based
Summary of the method: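 HeLa cells heat-shocked at 41 °C; HSP70 immunocytochemical staining 2 h after heat shock; automated image acquisition, quantifying HSP70 granule count and total granule area.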

[12] = Homo sapiens, SK-N-SH, read-out: EC50

| Activity [3] | EC50 (SK-N-SH [2]; [12]) | Structure (SMILES) | CC50 [1] | CC50 [4] | further results |
| --- | --- | --- | --- | --- | --- |
| inactive | – | OC(CO/N=C(\Cl)c1nc2ccccc2s1)CN1CCCC1 (stereo not drawn) | 31.1 µM | 60.1 µM | EC50 (SK-N-SH [2]; sk-n-sh): Not Active |
| – | – | CO/C(=N\OCC(O)CN1CCCCC1)c1nc2ccccc2o1 (stereo not drawn) | > 80 µM | > 80 µM | EC50 (SK-N-SH [2]; sk-n-sh): Not Active |
| – | – | C/C(=N\OCC(O)CN1CCCCC1)c1nc2ccccc2o1 (stereo not drawn) | > 80 µM | > 80 µM | EC50 (SK-N-SH [2]; sk-n-sh): Not Active |
| inactive | 6.9 µM | OC(CO/N=C(\Cl)c1nc2c(F)cccc2o1)CN1CCCCC1 (stereo not drawn) | 20.3 µM | 40.2 µM | – |
| inactive | 8.9 µM | CCCN(CC(O)CO/N=C(\Cl)c1nc2ccccc2o1)C(C)C (stereo not drawn) | 50.4 µM | 57.6 µM | Activity (HeLa [5]): inactive; Activity (SK-N-SH [6]): Active |
| inactive | 10.2 µM | CCCN(CCC)CC(O)CO/N=C(\Cl)c1nc2ccccc2o1 (stereo not drawn) | 46.4 µM | – | – |
| inactive | – | CC(C)(C)NCC(O)CO/N=C(\Cl)c1nc2ccccc2o1 (stereo not drawn) | 24.7 µM | 55.4 µM | Activity [7]: inactive; EC50 (SK-N-SH [2]; sk-n-sh): Not Active |
| – | – | OC(CO/N=C/c1nc2ccccc2o1)CN1CCCCC1 (stereo not drawn) | > 80 µM | > 80 µM | EC50 (SK-N-SH [2]; sk-n-sh): Not Active |
| inactive | 20.9 µM | CCC(C)N(CC(O)CO/N=C(\Cl)c1nc2ccccc2o1)C(C)CC (stereo not drawn) | 54.2 µM | – | Activity [8]: 62% and 25%; Activity [7]: inactive |
| inactive | 7.9 µM | CN(C)S(=O)(=O)c1ccc2nc(/C(Cl)=N/OCC(O)CN3CCCCC3)oc2c1 (stereo not drawn) | 42.4 µM | 45.1 µM | – |
| – | – | OC(CO/N=C(\Cl)c1cc2ccccc2s1)CN1CCCCC1 (stereo not drawn) | 67.7 µM | > 80 µM | EC50 (SK-N-SH [2]; sk-n-sh): Not Active |
| inactive | 18.8 µM | OC(CO/N=C(\Cl)c1nc2ccccc2o1)CN1CCC(F)CC1 (stereo not drawn) | 52.6 µM | – | Activity [8]: 63%; Inhibition (HeLa [9]): 35% |
| inactive | 12.4 µM | CCCN(CC)CC(O)CO/N=C(\Cl)c1nc2ccccc2o1 (stereo not drawn) | 42.1 µM | 40.7 µM | – |
| inactive | 6.1 µM | Cc1ccc2nc(/C(Cl)=N/OCC(O)CN3CCCCC3)oc2c1 (stereo not drawn) | 28 µM | 18.8 µM | – |
| inactive | 9.9 µM | CC(C)N(CC(O)CO/N=C(\Cl)c1nc2ccccc2o1)C(C)(C)C (stereo not drawn) | 40.3 µM | 30.8 µM | – |
| – | 39.3 µM | CS(=O)(=O)NCC(O)CO/N=C(\Cl)c1nc2ccccc2o1 (stereo not drawn) | > 80 µM | 48.5 µM | – |
| inactive | 10.1 µM | CC(C)N(CCCF)CC(O)CO/N=C(\Cl)c1nc2ccccc2o1 (stereo not drawn) | 46 µM | 33.8 µM | – |
| – | – | OC(CO/N=C(\Cl)c1cc2ccccc2o1)CN1CCCCC1 (stereo not drawn) | > 80 µM | > 80 µM | EC50 (SK-N-SH [2]; sk-n-sh): Not Active |
| inactive | 43.6 µM | O=C(NCC(O)CO/N=C(\Cl)c1nc2ccccc2o1)N1CCCCC1 (stereo not drawn) | 59.6 µM | 46.9 µM | Activity [8]: 28%; Activity [7]: inactive |
| inactive | 5.9 µM | CCS(=O)(=O)c1ccc2oc(/C(Cl)=N/OCC(O)CN3CCCCC3)nc2c1 (stereo not drawn) | 44.2 µM | 41.4 µM | – |
| inactive | 12 µM | OC(CO/N=C(\Cl)c1nc2cc(F)ccc2o1)CN1CCCCC1 (stereo not drawn) | 62.4 µM | > 80 µM | – |
| – | 15.7 µM | OC(CO/N=C(\Cl)c1nc2ccccc2o1)CN1CCCCC1 (stereo not drawn) | 26 µM | 41.7 µM | Activity (HeLa [5]): inactive; Activity (SK-N-SH [10]): 90.6%; Activity [7]: 58%; Activity (SK-N-SH [6]): Active; Activity (PC-12): >200%; Activity (HeLa [11]): 51%; EC50 (HeLa [11]; Homo sapiens, HeLa, 2 h): 32.9 µM |

| Activity [3] | EC50 (SK-N-SH [2]; [12]) | Structure (SMILES) | CC50 [1] | CC50 [4] | further results |
| --- | --- | --- | --- | --- | --- |
| inactive | 20 µM | OC(CO/N=C(\Cl)c1nc2ccccc2o1)CN1CCCC(F)C1 (stereo not drawn) | 49.8 µM | 52.7 µM | – |
| – | – | O=C(NOCC(O)CN1CCCCC1)c1nc2ccccc2o1 (stereo not drawn) | > 80 µM | > 80 µM | EC50 (SK-N-SH [2]; sk-n-sh): Not Active |
| inactive | 6.3 µM | OC(CO/N=C(\Cl)c1nc2cc(Cl)ccc2o1)CN1CCCCC1 (stereo not drawn) | 23.2 µM | 31.4 µM | – |
| inactive | 13.5 µM | OC(CO/N=C(\Cl)c1nc2ccccc2s1)CN1CCCCC1 (stereo not drawn) | 26.5 µM | 49.1 µM | – |
| – | 41.9 µM | CC(=O)NCC(O)CO/N=C(\Cl)c1nc2ccccc2o1 (stereo not drawn) | > 80 µM | > 80 µM | – |
| inactive | 11 µM | OC(CO/N=C(\Cl)c1nc2ccc(F)cc2o1)CN1CCCCC1 (stereo not drawn) | 37.3 µM | > 80 µM | – |
| – | – | OC(CO/N=C(/c1nc2ccccc2o1)C(F)(F)F)CN1CCCCC1 (stereo not drawn) | > 80 µM | > 80 µM | EC50 (SK-N-SH [2]; sk-n-sh): Not Active |
| inactive | 14.7 µM | CC(C)N(CC(O)CO/N=C(\Cl)c1nc2ccccc2o1)C(C)C (stereo not drawn) | 30.8 µM | 45 µM | Activity (PC-12): >150% and 300% |
| inactive | 9 µM | OC(CO/N=C(\Cl)c1nc2ccc(Cl)cc2o1)CN1CCCCC1 (stereo not drawn) | 20 µM | 44.2 µM | – |
| inactive | 9.5 µM | Cc1ccc2oc(/C(Cl)=N/OCC(O)CN3CCCCC3)nc2c1 (stereo not drawn) | 34.6 µM | – | – |
| – | 58.7 µM | Cl/C(=N\OCCCN1CCCCC1)c1nc2ccccc2o1 | > 80 µM | > 80 µM | – |
| – | 61.7 µM | OC(CO/N=C(\Cl)c1nc2ccccc2o1)CN1CCOCC1 (stereo not drawn) | > 80 µM | > 80 µM | – |
| inactive | 3.8 µM | OC(CO/N=C(\Cl)c1nc2cccc(F)c2o1)CN1CCCCC1 (stereo not drawn) | 16.9 µM | 19.3 µM | – |
| inactive | 6.3 µM | CC(C)N(CC(O)CO/N=C(\Cl)c1nc2ccccc2o1)CC1CC1 (stereo not drawn) | 32.7 µM | 24.4 µM | – |
| inactive | 22.3 µM | CCCCN(CCCC)CC(O)CO/N=C(\Cl)c1nc2ccccc2o1 (stereo not drawn) | 41 µM | > 80 µM | – |
| inactive | 5.2 µM | OC(CO/N=C(\Cl)c1nc2c(ccc3ccccc32)o1)CN1CCCCC1 (stereo not drawn) | 17.4 µM | 18.9 µM | – |
| inactive | 26.4 µM | OC(CO/N=C(\Cl)c1nc2ccccc2o1)CN1CCC(F)(F)CC1 (stereo not drawn) | > 80 µM | > 80 µM | Activity [8]: 49% |
| inactive | 8.2 µM | CC(C)N(CCO)CC(O)CO/N=C(\Cl)c1nc2ccccc2o1 (stereo not drawn) | 30.6 µM | 50.2 µM | – |
| inactive | 9.3 µM | CC1CC(C)CN(CC(O)CO/N=C(\Cl)c2nc3ccccc3o2)C1 (stereo not drawn) | 34 µM | 55.3 µM | – |
| inactive | 10.2 µM | CCN(CC)CC(O)CO/N=C(\Cl)c1nc2ccccc2o1 (stereo not drawn) | 36.2 µM | – | – |
| inactive | 11.1 µM | CC1CCCC(C)N1CC(O)CO/N=C(\Cl)c1nc2ccccc2o1 (stereo not drawn) | 36.2 µM | 78.9 µM | – |
